Test results: ChEMBL document CHEMBL1157725 (Bioorg Med Chem, 2010)
pEC50, pIC50: −log10 of the molar value. The source made the active and inactive calls. No cut-off for these calls is given here.

How the values were obtained:
MCF7 = assay: Antiproliferative activity against human MCF7 cells after 24 hrs by SRB assay; assay type: functional, cell-based; details: MCF7, 24 h
Method in brief: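 MCF-7 cells are grown for 24 h with or without drug, then for a further 48 h. Total cell protein is measured by sulforhodamine B staining, and the IC₅₀ is derived from it.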

[1] = Inhibition of tubulin polymerization by turbidimetry
Method in brief: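 Tubulin at 10 µM (1.0 mg/mL). Polymerization followed turbidimetrically at 350 nm in temperature-controlled spectrophotometers.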

[2] = Displacement of [3H]colchicine from tubulin at 50 uM by turbidimetry; details: in the assay text read “by DEAE-cellulose filter method” for “by turbidimetry”
Method in brief: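 Binding of [³H]colchicine to tubulin (1.0 µM, 0.1 mg/mL) is measured by the DEAE-cellulose filter method. The radioligand is at 5.0 µM and test agents at 5 or 50 µM. Each is run in triplicate.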

[3] = Inhibition of tubulin in rat A10 cells assessed as induction of cellular microtubule disassembly after 18 hrs by indirect immunofluorescence technique; assay type: cell-based; details: A10, 18 h
Method in brief: (§1)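 A-10 cells plated on glass coverslips and treated with compound at varying concentrations for 18 h. After fixation, microtubules immunostained with a β-tubulin antibody (indirect immunofluorescence) and nuclei stained with DAPI. Read by fluorescence microscopy. Percentage of cellular microtubule loss estimated visually across the concentration range.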

A10 = assay: Inhibition of tubulin in rat A10 cells assessed as disappearance of microtubule network at 20 uM after 18 hrs by fluorescence microscopy; assay type: cell-based; method in brief: as §1
[4] = Displacement of [3H]colchicine from tubulin at 5 uM by DEAE-cellulose filter method

pIC50 (MCF7): 6.96
pIC50 [1]: 5.59
inhibition [2]: 101%
pEC50 [3]: 6.01
inhibition [4]: 88%
Structure (SMILES): COc1ccc(/C=C/C(=O)c2cc(OC)c(OC)c(OC)c2)cc1O
Activity (A10): Active
